How the values were obtained:
KB [1] = assay: Increase in adriamycin uptake in modulator-treated cells relative to untreated KB-A1 cells at a concentration of 5 uM; format: functional, Homo sapiens
In short: (§1)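 DC-3F/AD or KB-A1 cells (5 × 10⁶/mL) were incubated at 37 °C for 5 h with 50 μM adriamycin plus modulator (2.5–10 μM range). ADR fluorescence of 10 000 cells was read by flow cytometry at 4 °C with 488 nm argon-laser excitation. The value is the increase in mean fluorescence of treated cells over untreated cells.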

Cricetinae gen. sp. = assay: (§2) Percent of cell viability remaining after incubating the cells with the modulator alone at a concentration of 10 uM; format: functional, Cricetulus griseus
In short: (§3)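 Cells were grown with modulator alone for 4 days under the same conditions as the chemosensitivity assay, and read by MTT. Viability = (absorbance with modulator/absorbance of control cells) × 100. "tox" marks viability below 25%.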

DC3F/AD [2] = assay: In vitro activity in DC-3F/AD cell line Ratio of IC50(actinomycin D alone) / IC50(actinomycin D + modulator) at a concentration of 10 uM
DC3F/AD [3] = assay: Percent of cell viability remaining after incubating the cells with the modulator alone a concentration of 5 uM; format: functional, Cricetulus griseus; in short: as §3
DC3F/AD [4] = assay: In vitro activity in DC-3F/AD cell line(Ratio of IC50(actinomycin D alone) / IC50(actinomycin D + modulator) at a concentration of 5 uM
KB [5] = assay: Compound was evaluated for the in vitro activity in KB-A1 cell line. Activity expressed as fold reversion (Ratio of IC50(adriamycin alone) / IC50(adriamycin + modulator) at a concentration of 5 uM; format: functional, Homo sapiens
In short: (§4)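 Human epidermoid KB-A1 cells (Pgp-overexpressing) were grown in RPMI 1640 with 10% FCS and 10 mM HEPES (pH 7.4). They were exposed for 4 days to adriamycin (nine graded concentrations, in triplicate) with or without 5 μM modulator. IC50 was read by the MTT assay. Fold reversion = IC50(ADR alone)/IC50(ADR + modulator).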

KB [6] = assay: Percent of cell viability remaining after incubating the cells with the modulator alone; format: functional, Homo sapiens; design: concentration or dose not given beside the values; in short: as §3
DC3F/AD [7] = assay: Increase in adriamycin uptake in modulator-treated cells relative to untreated cells at a concentration of 10 uM; format: functional, Cricetulus griseus; in short: as §1
DC3F/AD [8] = assay: (§5) Increase in adriamycin uptake in modulator-treated cells relative to untreated cells at a concentration of 5 uM; format: functional, Cricetulus griseus; in short: as §1
P388 [9] = assay: Antitumor activity of vincristine against P388 leukemia cell line in mice at a dose of 50 mg/kg.; format: functional, Mus musculus
P388 [10] = assay: Antitumor activity of vincristine against P388 leukemia cell line in mice at a dose of 100 mg/kg.; format: functional, Mus musculus
DC3F/AD [11] = assay: Percent of cell viability remaining after incubating with a 10 uM concentration; format: functional, Cricetulus griseus; in short: as §3
KB [12] = assay: In vitro activity in KB-A1 cell line activity expressed as fold reversion (Ratio of IC50(adriamycin alone) / IC50(adriamycin + modulator) at a concentration of 5 uM; format: functional, Homo sapiens; in short: as §4
DC3F/AD [13] = assay: as §2; format: functional, Cricetulus griseus; in short: as §3
KB [14] = assay: Compound was evaluated for the in vitro activity in KB-A1 cell line)Activity expressed as fold reversion (Ratio of IC50(adriamycin alone) / IC50(adriamycin + modulator) at a concentration of 5 uM; format: functional, Homo sapiens; in short: as §4
DC3F/AD [15] = assay: Percent of cell viability remaining after incubating the cells with the modulator alone at a concentration of 5 uM; format: functional, Cricetulus griseus; in short: as §3
DC3F/AD [16] = assay: Compound was evaluated for in vitro activity in DC-3F/AD cell line (Ratio of IC50(actinomycin D alone) / IC50(actinomycin D + modulator) at a concentration of 5 uM
KB [17] = assay: as §5; format: functional, Homo sapiens; in short: as §1
P388/VCR [18] = assay: Antitumor activity of vincristine against P388/VCR leukemia in mice at a dose of 50 mg/kg.; format: functional, Mus musculus
P388/VCR [19] = assay: Antitumor activity of vincristine against P388/VCR leukemia in mice at a dose of 100 mg/kg.; format: functional, Mus musculus

Row | SMILES | Increase (KB [1]) | Viability (Cricetinae gen. sp.) | Fold reversion (DC3F/AD [2]) | Viability (DC3F/AD [3]) | Fold reversion (DC3F/AD [4]) | Fold reversion (KB [5]) | Viability (KB [6]) | Increase (DC3F/AD [7]) | Increase (DC3F/AD [8]) | T/C (P388 [9]) | T/C (P388 [10]) | Viability (DC3F/AD [11]) | Fold reversion (KB [12]) | Of viability (DC3F/AD [13]) | Fold reversion (KB [14]) | Viability (DC3F/AD [15]) | Fold reversion (DC3F/AD [16]) | Increase (KB [17]) | T/C (P388/VCR [18]) | T/C (P388/VCR [19])
1 | C=CCNc1nc(NCC=C)nc(N2CCN(CC3c4ccccc4CCc4ccccc43)CC2)n1 | 29.7 | 70% | 1832 | 84% | 464 | 63 | 121% | 24.5 | 17.6 | – | – | – | – | – | – | – | – | – | – | –
2 | C=CCNc1nc(NCC=C)nc(N2CCC(NCC3c4ccccc4CCc4ccccc43)CC2)n1 | 53.6 | – | 6021 | 98% | 3144 | – | 68% | 38.3 | 33 | 161% | 167% | 54% | 252 | – | – | – | – | – | – | –
3 | C=CCNc1nc(NCC=C)nc(N2CCC(NCC3c4ccccc4N(C)S(=O)(=O)c4cc(Cl)ccc43)CC2)n1 (stereo unspecified) | 39.8 | – | 9570 | 91% | 2804 | – | 92% | 24.1 | 22.8 | 177% | 173% | – | 147 | 77% | – | – | – | – | – | –
4 | C=CCNc1nc(NCC=C)nc(N2CCC(NCC(c3ccccc3)S(=O)(=O)c3ccccc3)CC2)n1 (stereo unspecified) | 41.9 | – | 817 | 107% | 139 | – | 115% | 29 | 21.2 | – | – | 92% | – | – | 277 | – | – | – | – | –
5 | C=CCNc1nc(NCC)nc(N2CCC(NCC3c4ccccc4CCc4ccccc43)CC2)n1 | 45.9 | – | 10684 | 114% | 2499 | – | 58% | 24.9 | 23.1 | 190% | 174% | 64% | 201 | – | – | – | – | – | – | –
6 | C=CCNc1nc(Cl)nc(N2CCC(NCC3c4ccccc4CCc4ccccc43)CC2)n1 | 33.8 | – | 2205 | 96% | 850 | – | 63% | 27.5 | 21.6 | – | – | 96% | – | – | 236 | – | – | – | – | –
7 | C=CCNc1nc(NCC=C)nc(NCCN2CCN(C3c4ccccc4CCc4ccccc43)CC2)n1 | 26.2 | – | <25 | – | – | <25 | – | 10.5 | 10.2 | – | – | – | – | – | – | – | – | – | – | –
8 | C=CCNc1nc(NCC=C)nc(N2CCN(C(c3ccc(F)cc3)c3ccc(F)cc3)CC2)n1.CS(=O)(=O)O | – | – | 235 | – | 112 | – | – | 17.9 | 7.3 | – | – | 63% | – | – | – | 65% | – | – | – | –
9 | COc1ccc(CCN(C)CCCC(C#N)(c2ccc(OC)c(OC)c2)C(C)C)cc1OC (stereo unspecified) | 13.4 | – | 34 | 43% | – | 26 | 75% | 7.5 | 2.6 | – | – | 39% | – | – | – | – | 3 | – | – | –
10 | C=CCNc1nc(NCCC)nc(N2CCC(NCC3c4ccccc4CCc4ccccc43)CC2)n1 | – | – | 4455 | 85% | 2753 | – | 55% | 24.9 | 27.3 | 179% | 176% | 42% | 221 | – | – | – | – | 51.3 | – | –
11 | C=CCN(CC=C)c1nc(N(CC=C)CC=C)nc(N2CCC(NCC(c3ccccc3)c3ccccc3)CC2)n1 | – | – | 1 | 74% | 1 | – | 78% | – | – | – | – | 65% | – | – | 1 | – | – | – | – | –
12 | C=CCNc1nc(NCC=C)nc(N2CCC(N(C)CC3c4ccccc4CCc4ccccc43)CC2)n1 | 25.6 | – | 3035 | 70% | 834 | – | 111% | 21.8 | 17.8 | – | – | 69% | 118 | – | – | – | – | – | – | –
13 | C=CCNc1nc(NCC=C)nc(N2CCC(NCC3c4ccccc4C=Cc4ccccc43)CC2)n1 | 59.2 | – | <25 | 86% | 1420 | – | 31% | 25.8 | 24.5 | 196% | 172% | – | 640 | – | – | – | – | – | – | –
14 | C=CCNc1nc(NCC=C)nc(N2CCC(NC(c3ccccc3)c3ccccc3)CC2)n1 | – | – | 1828 | – | 905 | – | – | 40 | 25.9 | – | – | 61% | – | – | – | 75% | – | – | – | –
15 | C=CCNc1nc(NCC=C)nc(N2CCN(C3c4ccccc4CCc4ccccc43)CC2)n1 | 11.2 | – | 455 | 92% | 309 | 36 | 108% | 19.3 | 16.9 | – | – | 87% | – | – | – | – | – | – | – | –
16 | C=CCNc1nc(NCC=C)nc(N2CCC(NCC3c4ccccc4CCCc4ccccc43)CC2)n1 | 44.1 | – | <25 | 105% | 2951 | – | 89% | 21.6 | 22.3 | 173% | 186% | – | 177 | – | – | – | – | – | – | –
17 | C=CCNc1nc(NCCC)nc(N2CCC(NCC(c3ccccc3)c3ccccc3)CC2)n1 | 51.5 | – | 2356 | 77% | 965 | – | 93% | 34.2 | 26 | 176% | 177% | 66% | 236 | – | – | – | – | – | 167% | 163%
18 | C=CCNc1nc(NC)nc(N2CCC(NCC3c4ccccc4COc4ccccc43)CC2)n1 (stereo unspecified) | 35 | – | 2203 | 54% | 600 | – | 107% | 21.5 | 16.8 | 181% | 163% | 75% | 183 | – | – | – | – | – | 170% | –
19 | C=CCNc1nc(NCC=C)nc(N2CCN(NCC3c4ccccc4CCc4ccccc43)CC2)n1 | 22.8 | – | 1159 | 87% | 329 | – | 96% | 28.2 | 21.1 | – | – | 81% | – | – | 93 | – | – | – | – | –
20 | C=CCNc1nc(NCC=C)nc(NCC(O)CN2CCN(C3c4ccccc4CCc4ccccc43)CC2)n1 (stereo unspecified) | 29.2 | – | <25 | – | <25 | <25 | – | 27.6 | 24.3 | – | – | – | – | – | – | – | – | – | – | –

Source: ChEMBL document CHEMBL1126298, “New triazine derivatives as potent modulators of multidrug resistance” (1992)
